In ChEMBL document CHEMBL1122509, “(1,3-Dialkyl-5-amino-1H-pyrazol-4-yl)arylmethanones. A series of novel central nervous system depressants” (1984):

Columns and labels:
Mus musculus [1] = test: Compound was evaluated for the inhibition of Locomotion-Screen falloff test, at dose (mg/Kg) = 30; 0-30%; format: functional
Method in brief: (§1)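 Unfasted male Swiss–Webster mice, 20–30 g, nine per dose in three groups of three, received 10, 30 or 100 mg/kg ip as parent compound in 0.2% methocel, 1 h before testing; controls got methocel. Screen test: percent of mice falling from a screen inverted 180° during 60 s. Then locomotion was read by actophotometer over 1 h as percent inhibition versus vehicle. Graded bands: 60–100% = A.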

Mus musculus [2] = test: Compound was evaluated for the inhibition of Locomotion-Screen falloff test, at dose (mg/Kg) = 10; 0-30%; format: functional; method in brief: as §1
Mus musculus [3] = organism: Mus musculus; test: Central nervous system depressant activity; format: functional
Method in brief: (§2)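 Male albino Webster mice, 20–26 g, groups of five, given ip doses of 250, 125, 63 mg/kg and lower until no effect was seen. Doses were calculated as active component and given in 0.9% saline or 100% propylene glycol. Observers scored motor activity, ataxia, depression, reflexes, posture, muscle tone and responses to noise, touch, restraint and transfer over 15–60 min. Survivors were held 24 h for a provisional acute toxicity level.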

Rattus norvegicus = test: Evaluated for anticonvulsant activity to protect all rats tested, when administered subcutaneously; format: functional
Mus musculus [4] = test: Compound was evaluated for the inhibition of Locomotion-Screen falloff test, at dose (mg/Kg) = 100; 60-100%; format: functional; method in brief: as §1
Mus musculus [5] = test: Compound was evaluated for the inhibition of Locomotion-Screen falloff test, at dose (mg/Kg) = 100; 31-59%; format: functional; method in brief: as §1
Mus musculus [6] = test: Compound was evaluated for central nervous system depressant activity at 250 mg/kg; c=Quiet at 250 mg/kg; format: functional, organism-based; method in brief: as §2
Mus musculus [7] = test: Compound was evaluated for the inhibition of Locomotion-Screen falloff test by ip route; format: functional; method in brief: as §1
Mus musculus [8] = test: Compound was evaluated for the inhibition of Locomotion-Screen falloff test, at dose (mg/Kg) = 30; 60-100%; format: functional; method in brief: as §1
Mus musculus [9] = test: Compound was evaluated for the inhibition of Locomotion-Screen falloff test, at dose (mg/Kg) = 10; 31-59%; format: functional; method in brief: as §1
Mus musculus [10] = test: Compound was evaluated for the inhibition of Locomotion-Screen falloff test, at dose (mg/Kg) = 30; 31-59%; format: functional; method in brief: as §1
Mus musculus [11] = test: Compound was evaluated for the inhibition of Locomotion-Screen falloff test, at dose (mg/Kg) = 10; 60-100%; format: functional; method in brief: as §1
Mus musculus [12] = test: Compound was evaluated for the inhibition of Locomotion-Screen falloff test, at dose (mg/Kg) = 10; format: functional
Method in brief: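 Swiss-Webster male mice (20–30 g, unfasted), 9 per dose in three groups of three; 10 mg/kg ip in 0.2% methocel, dosed as parent compound, 1 h before testing; methocel-injected controls. Inverted wire screen (180° rotation, 60 s) scored as percent falling off. Then actophotometer counts over 1 h give percent inhibition versus vehicle; graded A = 60–100%.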

Structure (SMILES)	Activity (Mus musculus [3])	Activity (Rattus norvegicus)	further results
Cc1nn(C)c(N)c1C(=O)c1ccccc1Cl	63 mg/kg	125 mg/kg	Inhibition (Mus musculus [1]): 0%; Inhibition (Mus musculus [2]): 0%; Inhibition (Mus musculus [4]): 60%
CCCn1nc(C)c(C(=O)c2ccc(Cl)cc2)c1N	16 mg/kg	32 mg/kg	
CCCn1nc(C)c(C(=O)c2ccccc2Br)c1N	8 mg/kg	32 mg/kg	
CCc1nn(C)c(N)c1C(=O)c1cccc(F)c1	63 mg/kg	500 mg/kg	
Cc1nn(C(C)C)c(N)c1C(=O)c1ccccc1Cl	63 mg/kg	500 mg/kg	
CCc1nn(C)c(N)c1C(=O)c1ccccc1F	32 mg/kg	250 mg/kg	Inhibition (Mus musculus [1]): 0%; Inhibition (Mus musculus [2]): 0%; Inhibition (Mus musculus [5]): 31%
Cc1nn(C2CCCCC2)c(N)c1C(=O)c1ccccc1Cl			Activity (Mus musculus [6]): Quiet at 250mg/kg
Cc1nn(C)c(N)c1C(=O)c1cccs1	8 mg/kg		Inhibition (Mus musculus [2]): 0%; ED50 (Mus musculus [7]): 34.2 mg/kg; Inhibition (Mus musculus [4]): 60%; Inhibition (Mus musculus [8]): 60%
CCc1nn(C)c(N)c1C(=O)c1ccccc1	16 mg/kg	250 mg/kg	Inhibition (Mus musculus [9]): 31%; Inhibition (Mus musculus [5]): 31%; Inhibition (Mus musculus [8]): 60%
CCCCn1nc(C)c(C(=O)c2ccccc2Cl)c1N	8 mg/kg	125 mg/kg	
CCCn1nc(C)c(C(=O)c2cccc(OC)c2Cl)c1N	16 mg/kg	63 mg/kg	
CCCn1nc(C)c(C(=O)c2ccccc2C(F)(F)F)c1N	8 mg/kg	63 mg/kg	
CCCn1nc(C)c(C(=O)c2ccccc2OC)c1N	16 mg/kg	125 mg/kg	
CCCc1nn(C)c(N)c1C(=O)c1ccccc1Cl	32 mg/kg	125 mg/kg	
CCCn1nc(C)c(C(=O)c2cccs2)c1N	250 mg/kg	125 mg/kg	
Cc1nn(-c2ccccc2)c(N)c1C(=O)c1ccccc1Cl	250 mg/kg		
Cc1nn(C)c(N)c1C(=O)c1ccc(Cl)cc1	125 mg/kg	125 mg/kg	Inhibition (Mus musculus [1]): 0%; Inhibition (Mus musculus [2]): 0%; Inhibition (Mus musculus [4]): 60%
CCCCc1nn(C)c(N)c1C(=O)c1ccccc1Cl		125 mg/kg	
CC(C)c1nn(C)c(N)c1C(=O)c1ccccc1Cl	63 mg/kg		

Structure (SMILES)	Activity (Mus musculus [3])	Activity (Rattus norvegicus)	further results
Cc1nn(C)c(N)c1C(=O)c1ccsc1	16 mg/kg		
Cc1nn(C)c(N)c1C(=O)c1cccc(Cl)c1	125 mg/kg	63 mg/kg	Inhibition (Mus musculus [1]): 0%; Inhibition (Mus musculus [2]): 0%; Inhibition (Mus musculus [5]): 31%
Cc1nn(C)c(N)c1C(=O)c1ccccc1C(F)(F)F	125 mg/kg	250 mg/kg	Inhibition (Mus musculus [2]): 0%; Inhibition (Mus musculus [10]): 31%; Inhibition (Mus musculus [4]): 60%
Cc1ccccc1C(=O)c1c(C)nn(C)c1N	32 mg/kg	125 mg/kg	Inhibition (Mus musculus [1]): 0%; Inhibition (Mus musculus [9]): 31%; Inhibition (Mus musculus [4]): 60%
COc1cccc(C(=O)c2c(C)nn(C)c2N)c1Cl	32 mg/kg	250 mg/kg	
CCCCn1nc(C)c(C(=O)c2cccc(Cl)c2)c1N	32 mg/kg	500 mg/kg	
COc1ccccc1C(=O)c1c(C)nn(C)c1N	32 mg/kg	125 mg/kg	Inhibition (Mus musculus [2]): 0%; Inhibition (Mus musculus [10]): 31%; Inhibition (Mus musculus [5]): 31%
Cc1nn(C)c(N)c1C(=O)c1cccc(C(F)(F)F)c1	4 mg/kg	125 mg/kg	Inhibition (Mus musculus [1]): 0%; Inhibition (Mus musculus [2]): 0%; Inhibition (Mus musculus [5]): 31%
Cc1nn(C)c(N)c1C(=O)c1ccccc1F	32 mg/kg	250 mg/kg	ED50 (Mus musculus [7]): 9.4 mg/kg; Inhibition (Mus musculus [11]): 60%; Inhibition (Mus musculus [8]): 60%
CCn1nc(C)c(C(=O)c2ccccc2Cl)c1N	32 mg/kg	16 mg/kg	
O=c1[nH]c2ccccc2n1C1CCN(CCCC(c2ccc(F)cc2)c2ccc(F)cc2)CC1 [PIMOZIDE]			ED50 (Mus musculus [12]): 5.9 mg/kg; Inhibition (Mus musculus [11]): 60%
CCCn1nc(C)c(C(=O)c2ccccc2C)c1N	16 mg/kg	63 mg/kg	
Cc1nn(C)c(N)c1C(=O)c1ccccc1Br	63 mg/kg	125 mg/kg	Inhibition (Mus musculus [1]): 0%; Inhibition (Mus musculus [9]): 31%; Inhibition (Mus musculus [5]): 31%
Cc1nn(C)c(N)c1C(=O)c1ccccc1	63 mg/kg	500 mg/kg	Inhibition (Mus musculus [2]): 0%; Inhibition (Mus musculus [10]): 31%; Inhibition (Mus musculus [4]): 60%
CCCn1nc(C)c(C(=O)c2ccccc2Cl)c1N	8 mg/kg	32 mg/kg	
CSc1ccc2c(c1)N(CCC1CCCCN1C)c1ccccc1S2 (configuration not stated) [THIORIDAZINE]			ED50 (Mus musculus [7]): 2.9 mg/kg; Inhibition (Mus musculus [11]): 60%
Cn1nc(-c2ccccc2)c(C(=O)c2ccccc2Cl)c1N	250 mg/kg		
CCc1nn(C)c(N)c1C(=O)c1ccccc1Cl	63 mg/kg	500 mg/kg	
